Reference: ChEMBL document CHEMBL4052833, “Design, Synthesis, and Biological Activity of New N-(Phenylmethyl)-benzoxazol-2-thiones as Macrophage Migration Inhibitory Factor (MIF) Antagonists: Efficacies in Experimental Pulmonary Hypertension” (J Med Chem, 2018)
≈ marks a conversion by molar mass, not a printed value. Each block holds one molecule with its values, some of them ahead of it. Calls of active or inactive are those of the source. The rule behind the calls is not given here.

Assays:
DU-145 [1] = assay: Inhibition of cell survival in MIF dependent human DU145 cells at 100 uM after 24 hrs by MTT assay; assay type: functional; details: for inhibition at 100 µM: DU-145, 24 h
In short: (§1)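 DU-145 (RPMI) or iPAH endothelial cells (MCDB131) grown 24 h with 10% FCS, washed, then exposed 24 h serum-free to 10, 50 or 100 µM compound. MTT 5 mg/mL added for 6 h, medium removed, DMSO added, absorbance read at 590 nm.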

[2] = biological target: T1, Macrophage migration inhibitory factor (Homo sapiens, UniProt P14174); assay: Inhibition of recombinant human MIF tautomerase activity using 4-HPP as substrate preincubated for 15 mins followed by substrate addition measured after 360 secs
T1 sequence (P14174 whole entry): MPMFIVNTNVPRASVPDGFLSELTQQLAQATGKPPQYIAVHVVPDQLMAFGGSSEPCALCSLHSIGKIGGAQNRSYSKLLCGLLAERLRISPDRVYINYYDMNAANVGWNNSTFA
In short: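 Recombinant human MIF (100 nM) preincubated 15 min with 8 inhibitor concentrations, 0–10 µM; 4-HPP substrate, pre-equilibrated overnight at 4°C in 50 mM ammonium acetate, added in 0.435 M boric acid pH 6.6 at room temperature. Absorbance increase at 305 nm followed over 0–360 s; Ki determined; at least 3 independent replicates.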

Rattus norvegicus [3] = assay: Cardiotoxicity in MCT-induced pulmonary hypertension Wistar rat model assessed as effect on collagen area fraction in left ventricle at 30 mg/kg/day administered via oral gavage for 2 weeks starting from 2 weeks post MCT challenge measured post last dose by picrosirius red staining based assay; assay type: toxicity, organism-based; details: in vivo, 336 h
In short: (§2)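 Monocrotaline rat model as above (60 mg/kg s.c.; daily gavage 30 mg/kg/day for 2 weeks starting 2 weeks post-MCT, DMSO/propylene glycol/saline vehicle). Heart sections deparaffinized and stained with Picrosirius red for collagen; collagen area fraction scored in right and left ventricle myocardium against control rats.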

Rattus norvegicus [4] = assay: Anti-hypertensive activity in MCT-induced pulmonary hypertension Wistar rat model assessed as reduction in right ventricular hypertrophy at 30 mg/kg/day administered via oral gavage for 2 weeks starting from 2 weeks post MCT challenge measured post last dose; assay type: functional, organism-based
In short: (§3)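 Young male Wistar rats (100 g) given single subcutaneous monocrotaline 60 mg/kg; from 2 weeks later, dosed daily by gavage for 2 weeks at 30 mg.kg.day-1 in 33% DMSO in propylene glycol:saline (68:32), or vehicle alone. Under isoflurane, jugular catheter advanced into pulmonary artery for pressure; cardiac output by thermodilution; RV hypertrophy as Fulton index.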

Rattus norvegicus [5] = assay: Anti-hypertensive activity in MCT-induced pulmonary hypertension Wistar rat model at 30 mg/kg/day administered via oral gavage for 2 weeks starting from 2 weeks post MCT challenge; assay type: functional, organism-based; in short: as §3
[6] = biological target: T2, Macrophage migration inhibitory factor (Homo sapiens) (UniProt P14174); assay: Inhibition of recombinant human MIF-induced ERK phosphorylation in idiopathic pulmonary arterial hypertension patient derived primary pulmonary endothelial cells by Western blot analysis
T2 sequence (whole entry): T1 sequence (P14174 whole entry)
In short: (§4)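 iPAH-derived pulmonary endothelial cells stimulated with 50 ng/mL recombinant MIF (endotoxin <0.07 EU/µg) with increasing antagonist doses; lysed and sonicated in RIPA with protease/phosphatase inhibitors, 30 µg protein immunoblotted for pAKT/AKT and pERK1/2/ERK.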

DU-145 [7] = assay: Induction of apoptosis in human DU145 cells assessed as increase in caspase 3/7 activity after 24 hrs by fluorescence based assay; assay type: functional, cell-based
In short: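 DU-145 cells exposed to increasing doses for 24 h; caspase-3/7 activity measured by fluorogenic Apo-ONE read-out.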

[8] = Aqueous solubility in pH 7.4 PBS buffer at […] after 24 hrs; assay type: physicochemical
Rattus norvegicus [9] = assay: Cardioprotective activity in MCT-induced pulmonary hypertension Wistar rat model assessed as reversal of increased collagen fibers in endomysium at 30 mg/kg/day administered via oral gavage for 2 weeks starting from 2 weeks post MCT challenge measured post last dose by picrosirius red staining-based assay; assay type: functional, organism-based; in short: as §2
[10] = Inhibition of cell survival in idiopathic pulmonary arterial hypertension patient derived primary pulmonary endothelial cells at 100 uM after 24 hrs by MTT assay; assay type: functional; details: Homo sapiens; in short: as §1
DU-145 [11] = assay: Inhibition of cell survival in MIF dependent human DU145 cells after 24 hrs by MTT assay; assay type: functional, cell-based; details: DU-145, 24 h; in short: as §1
DU-145 [12] = assay: Induction of apoptosis in human DU145 cells assessed as necrotic cells at 100 uM by Annexin V-FITC-staining based FACS analysis (reference value: 0.22%); assay type: functional
DU-145 [13] = assay: Antiproliferative activity against human DU145 cells by BrdU-incorporation based time-resolved fluorescence analysis
[14] = biological target: T2, Macrophage migration inhibitory factor (Homo sapiens); assay: Inhibition of recombinant human MIF-induced AKT phosphorylation in idiopathic pulmonary arterial hypertension patient derived primary pulmonary endothelial cells by Western blot analysis; in short: as §4
Rattus norvegicus [15] = assay: Anti-hypertensive activity in MCT-induced pulmonary hypertension Wistar rat model assessed as reduction in mean pulmonary artery pressure at 30 mg/kg/day administered via oral gavage for 2 weeks starting from 2 weeks post MCT challenge measured post last dose; assay type: functional, organism-based; in short: as §3
Rattus norvegicus [16] = assay: Toxicity in MCT-induced pulmonary hypertension Wistar rat model assessed as change in heart rate at 30 mg/kg/day administered via oral gavage for 2 weeks starting from 2 weeks post MCT challenge; assay type: organism-based; details: in vivo, 336 h; in short: as §3
Rattus norvegicus [17] = assay: Cardiotoxicity in MCT-induced pulmonary hypertension Wistar rat model assessed as induction of cardiac fibrosis at 30 mg/kg/day administered via oral gavage for 2 weeks starting from 2 weeks post MCT challenge measured post last dose by picrosirius red staining based assay; assay type: toxicity, organism-based; details: in vivo, 336 h; in short: as §2
Rattus norvegicus [18] = assay: Toxicity in MCT-induced pulmonary hypertension Wistar rat model assessed as change in systemic blood pressure at 30 mg/kg/day administered via oral gavage for 2 weeks starting from 2 weeks post MCT challenge; assay type: organism-based; details: in vivo, 336 h; in short: as §3
DU-145 [19] = assay: Induction of apoptosis in human DU145 cells assessed as late apoptotic cells at 100 uM by Annexin V-FITC-staining based FACS analysis (reference value: 2.34%); assay type: functional
DU-145 [20] = assay: Induction of apoptosis in human DU145 cells assessed as early apoptotic cells at 100 uM by Annexin V-FITC-staining based FACS analysis (reference value: 2.5%); assay type: functional
DU-145 [21] = assay: Induction of apoptosis in human DU145 cells assessed as viable cells at 100 uM by Annexin V-FITC-staining based FACS analysis (reference value: 94.9%); assay type: functional; details: read-out: Activity
DU-145 [22] = assay: Induction of apoptosis in human DU145 cells at 100 uM by TUNEL assay; assay type: functional, cell-based
Rattus norvegicus [23] = assay: Toxicity in MCT-induced pulmonary hypertension Wistar rat model assessed as change in body weight at 30 mg/kg/day administered via oral gavage for 2 weeks starting from 2 weeks post MCT challenge; assay type: organism-based; details: in vivo, 336 h; in short: as §3

SMILES: Cc1ccc2oc(=O)n(Cc3ccccc3)c2c1
inhibition (DU-145 [1]): inactive

SMILES: Cc1ccc2oc(=S)n(Cc3cccc([N+](=O)[O-])c3)c2c1
inhibition at 100 µM (DU-145 [1]): 24%

SMILES: COc1ccccc1Cn1c(=S)oc2ccc(C)cc21
inhibition at 100 µM (DU-145 [1]): 29%

SMILES: S=c1oc2ccccc2n1Cc1ccccc1
inhibition (DU-145 [1]): inactive

SMILES: Cc1ccc2oc(=S)n(Cc3ccc(Cl)cc3)c2c1
inhibition at 100 µM (DU-145 [1]): 22%

SMILES: Cc1ccc2oc(=S)n(Cc3ccc([N+](=O)[O-])cc3)c2c1
inhibition at 100 µM (DU-145 [1]): 13%

SMILES: COC(=O)CC1CC(c2ccc(O)cc2)=NO1 (configuration not stated)
inhibition at 100 µM (DU-145 [1]): 8%

SMILES: CC(C)(C)c1ccc2oc(=S)n(Cc3ccccc3)c2c1
inhibition (DU-145 [1]): inactive

SMILES: Cc1ccc2oc(=S)n(Cc3ccc(F)cc3)c2c1
inhibition at 100 µM (DU-145 [1]): 25%

SMILES: Cc1ccc2c(c1)oc(=S)n2Cc1ccccc1
inhibition at 100 µM (DU-145 [1]): 24%

SMILES: FC(F)(F)c1ccc2oc(=S)n(Cc3ccccc3)c2c1
inhibition at 100 µM (DU-145 [1]): 48%

SMILES: Cc1ccc(Cn2c(=S)oc3ccc(C)cc32)cc1
inhibition (DU-145 [1]): inactive

SMILES: COc1ccc(Cn2c(=S)oc3ccc(C)cc32)cc1
inhibition at 100 µM (DU-145 [1]): 36%

SMILES: Fc1ccc2oc(=S)n(Cc3ccccc3)c2c1
inhibition at 100 µM (DU-145 [1]): 31%

Ki [2]: 1000 to 3000 nM
SMILES: CC(C)c1ccc2oc(=S)n(Cc3ccccc3)c2c1
inhibition (DU-145 [1]): inactive

SMILES: Cc1ccc2oc(=S)n(Cc3cccc(F)c3)c2c1
inhibition at 100 µM (DU-145 [1]): 46%

SMILES: Cc1ccc2oc(=S)n(Cc3ccccc3O)c2c1
inhibition (DU-145 [1]): inactive

SMILES: S=c1oc2ccc(Cl)cc2n1Cc1ccccc1
inhibition at 100 µM (DU-145 [1]): 34%

SMILES: Cc1cccc2oc(=S)n(Cc3ccccc3)c12
inhibition (DU-145 [1]): inactive

inhibition [6]: Dose-dependent effect | solubility at 24 h [8]: 3 to 4 µM (≈ 1.03 to 1.37 µg/mL) | inhibition [14]: Dose-dependent effect | Ki [2]: 300 to 1000 nM
SMILES: Oc1cc(Cn2c(=S)oc3ccc(C(F)(F)F)cc32)ccc1F
Activity (Rattus norvegicus [3]): Non-Toxic | Activity (Rattus norvegicus [4]): Active | Activity (Rattus norvegicus [5]): Active | inhibition at 100 µM (DU-145 [1]): 84% | Activity (DU-145 [7]): Dose-dependent effect | Activity (Rattus norvegicus [9]): Active | inhibition at 100 µM [10]: 70% | EC50 (DU-145 [11]): 60500 nM | Activity (DU-145 [12]): 20.8% | Activity (DU-145 [13]): Dose-dependent effect | Activity (Rattus norvegicus [15]): Active | Activity (Rattus norvegicus [16]): Non-Toxic | Activity (Rattus norvegicus [17]): Non-Toxic | Activity (Rattus norvegicus [18]): Non-Toxic | Activity (DU-145 [19]): 14.5% | Activity (DU-145 [20]): 16.7% | viability at 100 µM (DU-145 [21]): 47.9% | Activity (DU-145 [22]): Active | Activity (Rattus norvegicus [23]): Non-Toxic

SMILES: O=c1oc2ccc(C(F)(F)F)cc2n1Cc1ccc(F)c(O)c1
inhibition (DU-145 [1]): inactive

SMILES: COc1cccc(Cn2c(=S)oc3ccc(C)cc32)c1
inhibition at 100 µM (DU-145 [1]): 47%

Ki [2]: 2000 to 5000 nM
SMILES: Cc1ccc2oc(=S)n(Cc3ccc(F)c(O)c3)c2c1
inhibition at 100 µM (DU-145 [1]): 31%

SMILES: Cc1ccc2oc(=S)n(Cc3ccccc3[N+](=O)[O-])c2c1
inhibition at 100 µM (DU-145 [1]): 14%

SMILES: Cc1ccc2oc(=S)n(Cc3ccccc3C)c2c1
inhibition (DU-145 [1]): inactive

SMILES: COc1ccc2oc(=S)n(Cc3cccc(O)c3)c2c1
inhibition at 100 µM (DU-145 [1]): 16%

Ki [2]: 1000 to 3000 nM
SMILES: Cc1ccc2oc(=S)n(Cc3ccccc3)c2c1
inhibition at 100 µM (DU-145 [1]): 36%

SMILES: Cc1ccc2oc(=S)n(Cc3ccccc3F)c2c1
inhibition at 100 µM (DU-145 [1]): 28%

Ki [2]: 100 to 600 nM
SMILES: Cc1ccc2oc(=S)n(Cc3cccc(O)c3)c2c1
inhibition at 100 µM (DU-145 [1]): 46%

SMILES: Cc1cccc(Cn2c(=S)oc3ccc(C)cc32)c1
inhibition at 100 µM (DU-145 [1]): 32%

SMILES: Cc1ccc2oc(=S)n(Cc3ccccc3Cl)c2c1
inhibition (DU-145 [1]): inactive
